Results on 95 molecules are retold here after ChEMBL document CHEMBL4513216, “Probing the Open Global Health Chemical Diversity Library for Multistage-Active Starting Points for Next-Generation Antimalarials” (ACS Infect Dis, 2020).

The nature of this series: Toxicity liver stage against HepG2, at 10uM. In kind it is cell-based. The arrangement: test concentration 10 uM, cell line HepG2-A16-CD81EGFP. Conditions: human, HepG2-A16-CD81EGFP cells; read-out: INHIBITION
Put shortly:
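Uninfected HepG2-A16-CD81EGFP cells, 3 × 10^3 per well, 1536-well, plated on prespotted compound at 10 μM final, parasite-free screening media added to match infected plates; puromycin 10 μM positive, DMSO 0.5% negative; run in parallel with 48 h PbLuc assay at 37 °C, 5% CO2; viability by CellTiter-Glo luminescence, normalized to controls.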

On to `Cc1ccc(C(=O)N2CCC3(CC2)CCN(Cc2ccccn2)C3=O)o1`, for which the cytotoxicity at 10 µM is 2.49%. Then `Cc1ccc(CN2CC[C@H]3C[C@H](C(=O)N(C)C)O[C@H]3C2)cc1`, with 1.94%; and `CC(C)c1cc(NC2CCN(C(=O)N3CCCC3)CC2)ncn1`, with 10.2%; and `CC(=O)N1CCC(c2cc3c(ncn3C)c(-c3cnn(C)c3)n2)CC1`, with 0.472%. On to `O=C(NCCN1CCOCC1)Nc1cc(F)ccc1-n1cccn1`, for which the cytotoxicity at 10 µM was -14.9%. Regarding `COc1ccc(F)cc1C(=O)N1CCC2(CCC(=O)N(C(C)C)C2)CC1`, the cytotoxicity at 10 µM is -4.75%. The same measure for `CCOc1nnc(CN(C)CC2CCCN2c2cccnn2)s1` (stereo not given): -10.7%. Take `CNc1nc(C(=O)N2C[C@@H]3CC[C@H]2CN(C2CCOCC2)C3)cs1`: the cytotoxicity at 10 µM came out at 4.84%. Take `CCCS(=O)(=O)CC(=O)Nc1ccsc1`: the cytotoxicity at 10 µM was -5.61%.

In the case of `NC(=O)c1ccc(C2CCCNC2)nc1` (stereo not given), the cytotoxicity at 10 µM is -15.1%.

As for `COc1ccc(-n2nc(C)c(C(C)=O)c2C)cc1C(N)=O`, the cytotoxicity at 10 µM was -3.41%. The same measure for `COCCN1CCCC(c2ncc(C(=O)N3CCOCC3)c(C)n2)C1` (stereo not given): 0.893%; for `CCCNc1nnc(S(=O)(=O)CCOCC)s1`: 5.96%. For the molecule `Cn1cccc1C(=O)NC(C)(C(N)=O)c1cccc(C(F)(F)F)c1` (stereo not given), the cytotoxicity at 10 µM was 3.61%. Take `COc1ccc(C(=O)N2C[C@@H](C(=O)O)[C@H](c3cccc(F)c3)C2)c(O)c1`: the cytotoxicity at 10 µM was found to be 6.03%. `O=C(Nc1ccc(N2CCCCC2)nc1)N1CCc2sccc2C1`: the cytotoxicity at 10 µM is -7.98%. As for `CC(C)S(=O)(=O)N1CCC(c2cc3n(n2)[C@@H](C(F)(F)F)C[C@@H](C)N3)C1` (stereo not given in full), the cytotoxicity at 10 µM was -1.96%. For the molecule `Cc1ccc(-c2nc(CN(Cc3ccco3)C3CCS(=O)(=O)C3)cs2)o1` (stereo not given), the cytotoxicity at 10 µM came out at 10.3%. Turning to `Cc1ccc(C(=O)NCCNC(=O)N(C)C(C)c2ccccn2)cc1` (stereo not given), the cytotoxicity at 10 µM is 7.97%. The same measure for `Cc1ccoc1C1=NNC(=CN2CCOC(Cn3cccn3)C2)O1` (stereo not given): -7.69%; for `CCOc1ccccc1CN1CCc2nc3ccsc3c(=O)n2CC1`: -5.81%. Then `CCOCc1nc2c(c(N3CC=CC3)n1)CCN(C1CCOCC1)CC2`, with -25.2%. For `CC(C)OC(=O)N1CCC(Cc2cccc(C(N)=O)c2)C1` (stereo not given), the cytotoxicity at 10 µM was found to be 7.56%.

Take `OC[C@@H]1CN2CCN(c3ccccn3)C[C@@H]2[C@H]1c1ccccc1`: the cytotoxicity at 10 µM was -2.41%.

As for `COCC(Nc1ncnc2sc(C(=O)O)c(C)c12)c1ccnn1C` (stereo not given), the cytotoxicity at 10 µM is -18.7%. For the molecule `Cc1cccc(NC(=O)N2CCCn3cnc(CN(C)C(C)C)c3C2)c1`, the cytotoxicity at 10 µM was 8.18%.

Consider `CC(O)CN(C)S(=O)(=O)c1ccc(C#N)cc1F` (stereo not given), for which the cytotoxicity at 10 µM is -6.67%. For the molecule `O=C(c1cccc2cccnc12)N1CCCC(n2ccnc2)C1` (stereo not given), the cytotoxicity at 10 µM was -5.75%. As for `COc1ccc(OC2CCN(C(=O)CCc3n[nH]c(C)n3)CC2)cc1`, the cytotoxicity at 10 µM amounted to 4.66%. As to `Cc1nnc(SCC(=O)c2cc3c(cc2Cl)NC(=O)C3)s1`, the cytotoxicity at 10 µM stood at 5.42%. On to `O=C1CC2(CCN(C(=O)c3ccc4c(c3)CCCO4)C2)C(=O)N1` (stereo not given), for which the cytotoxicity at 10 µM was determined as 3.67%.

Consider `N#Cc1ccc(N2CCC3(CCC(=O)N3Cc3ccncc3)CC2)nc1`, for which the cytotoxicity at 10 µM is -109%. Turning to `CC(C)CNC(=O)Nc1cccc(CN2CCOC2=O)c1`, the cytotoxicity at 10 µM was -1.1%. As for `Cc1cn2c(n1)CCC(NC(=O)CNS(C)(=O)=O)C2` (stereo not given), the cytotoxicity at 10 µM is -9.84%. With `O=C1CCC(=O)N1Cc1ccc(C(=O)N2CCCC2c2cccs2)cc1` (stereo not given), the cytotoxicity at 10 µM worked out at 2.8%. `COCCNc1nnc(-c2ccc(C)nc2)s1`: the cytotoxicity at 10 µM is -8.55%. For `CN(C)C(=O)c1cncnc1-c1ccc(CNC(=O)C2CCCO2)cc1` (stereo not given), the cytotoxicity at 10 µM turned out to be 5.55%. For the molecule `CCCn1nccc1NC(=O)CN1CCCC1c1c(C)nn(C)c1C` (stereo not given), the cytotoxicity at 10 µM is -2.7%.

In the case of `COc1ccc(C(=O)N2CCC3(CCC(=O)N(C(C)C)C3)CC2)cc1C`, the cytotoxicity at 10 µM was -3.47%. Consider `CCc1ncc(C(=O)NC(C)(C)CC)s1`, for which the cytotoxicity at 10 µM is -0.343%. The same measure for `Cc1cnn(C2CCCN(C(=O)Cn3ccc(=O)n(C)c3=O)C2)c1` (stereo not given): 1.99%. Then `CNc1cc(-c2cccc(CN)c2)c2cc[nH]c2n1`, with -3.23%; and `Cc1cc(CNc2ccc(CC(=O)N(C)c3ccccc3)cc2)no1`, with -13.9%; and `Cc1nc(-c2ccccc2)cc(C2CCNCC2)n1`, with 3.78%. The same measure for `Cc1cnn(CC2CCCN2C(=O)c2sccc2C#N)c1` (stereo not given): 12.3%; for `CCc1noc(CN(CC)Cc2cc3ccc(F)cc3[nH]c2=O)n1`: 2.24%; for `Cc1ncsc1CCN1CCC(N(C)Cc2noc(C(C)C)n2)C1` (stereo not given): 2.17%. As to `COc1ccc(C(O)CNC(=O)NCc2nc(C)cs2)cc1` (stereo not given), the cytotoxicity at 10 µM was -3.54%. `CS(=O)(=O)N1CCCN(CCCSCc2ccccc2)CC1`: the cytotoxicity at 10 µM is -2.35%. As to `Cc1csc(-c2cccc(NC(=O)N3CCOCC3)c2)n1`, the cytotoxicity at 10 µM is -6.35%. Consider `Cc1nc(C2CCCN2C(=O)CC2CCCC2)ncc1C(N)=O` (stereo not given), for which the cytotoxicity at 10 µM was -21.7%. Take `O=C(c1ccoc1)N1CCc2ncnc(NCc3ccccn3)c2CC1`: the cytotoxicity at 10 µM amounted to 0.224%.

Turning to `CC(NC(=O)NCc1cccnc1N(C)C)c1ccc(F)cc1` (stereo not given), the cytotoxicity at 10 µM is -1.19%. In the case of `COc1ccccc1CC1CCCN(CCC#N)C1` (stereo not given), the cytotoxicity at 10 µM worked out at 1.73%. Turning to `CC(C)(C)c1cn2nc(N3CCOC(Cn4cncn4)C3)sc2n1` (stereo not given), the cytotoxicity at 10 µM is -2.63%. Take `CSCC(=O)N1CCc2c(cnc(C)c2-c2noc(-c3cscn3)n2)C1`: the cytotoxicity at 10 µM amounted to 0.86%.

Turning to `Cc1csc(C2CCCCN2C(=O)c2cc(C3CC3)[nH]n2)n1` (stereo not given), the cytotoxicity at 10 µM is -11.6%. For the molecule `CCc1nccn1CCCNc1nccc(-c2c(C)nn(C)c2C)n1`, the cytotoxicity at 10 µM turned out to be 2.96%. In the case of `CN(C)c1cnn(Cc2nc3ccccc3n2C)c(=O)c1`, the cytotoxicity at 10 µM worked out at 10.9%.

Take `CCn1c(C2CCNCC2)nn(CCn2ccc(C)n2)c1=O`: the cytotoxicity at 10 µM was 2.6%. Turning to `c1cnc(N2CCC(OCCN3CCCCC3)C2)nc1` (stereo not given), the cytotoxicity at 10 µM is -47.3%.

In the case of `CC(COc1ccccc1F)NC(=O)N[C@@H]1C=C[C@H](CO)C1` (stereo not given in full), the cytotoxicity at 10 µM was found to be 3.53%.

In the case of `Cc1ccc(N2C[C@H]3OCC[C@H]3[C@H](C(=O)NC3CCCC3)C2)nn1`, the cytotoxicity at 10 µM is -75.6%. Turning to `O=C(Cc1ccc(F)cc1)N1CCCC(c2n[nH]c3nccnc23)C1` (stereo not given), the cytotoxicity at 10 µM was determined as 4.59%. With `CC(=O)c1ccc(NCc2cc3n(n2)CCCN(S(C)(=O)=O)C3)nc1`, the cytotoxicity at 10 µM amounted to 1.02%. Consider `COCc1noc(-c2ccc(N(C)Cc3cn(C)nc3C)nc2)n1`, for which the cytotoxicity at 10 µM was -9.75%.

Consider `CCN(CC)CCn1c(NC(=O)c2scnc2C)nc2ccccc21`, for which the cytotoxicity at 10 µM was -27.5%. For `O=C(NCCc1nccs1)N1CCC(n2cccc2)CC1`, the cytotoxicity at 10 µM came out at 5.87%.

In the case of `O=C(c1sccc1-n1cnnn1)N1CCCCC1`, the cytotoxicity at 10 µM turned out to be 6.56%. With `COc1ccc(C[C@H]2CN(C(=O)c3ccncc3)CC[C@@H]2OC)cc1`, the cytotoxicity at 10 µM amounted to 5.75%. On to `O=C(CCn1ccc2ccc(Br)cc21)NCc1ccc(C(=O)O)cc1`, for which the cytotoxicity at 10 µM worked out at 13.4%.

With `COc1ccc(C)cc1CN(Cc1nc(C)c(C)o1)C1CCN(C)C1` (stereo not given), the cytotoxicity at 10 µM was -3.41%. For `C=C(C)CN1CCN(Cc2nccn2C)C(C)C1` (stereo not given), the cytotoxicity at 10 µM was -14.6%. The same measure for `COc1ccc(CNc2nc(C3CC3)nc3c(C)nn(C)c23)cc1`: 5.4%. Then `N#Cc1ccc(N2CCCN(CC(=O)N3CCC3)CC2)cc1`, with -8.38%; and `COC1CCN(C(=O)c2nn(-c3ccc(C(C)C)cc3)cc2O)CC1`, with -42.9%; and `CC(C)N(C)CCC(=O)N1CCCC(c2ccc(C(=O)O)cc2)C1` (stereo not given), with -4.1%. Then `CCc1ccc(C(=O)N2CC[C@](C)(O)[C@H](C)C2)[nH]1`, with 2.27%; and `CC(=O)NCCc1cc(N2CCN(C(C)=O)CC2)nc(C2CC2)n1`, with 2.24%.

Regarding `COCCNC(=O)[C@H]1CN(c2nnc(C)s2)C[C@H]2OCC[C@@H]12`, the cytotoxicity at 10 µM was -1.96%. Turning to `c1cncc(CN2Cc3nccn3CC(Cn3cccn3)C2)c1` (stereo not given), the cytotoxicity at 10 µM was -102%. The same measure for `CC(C)c1nccn1C1CCCN(C(=O)CCc2cnn(C)c2)C1` (stereo not given): -1.58%. Turning to `Cc1ccc(-c2nc(CNCC3CN(C)CCO3)co2)cc1` (stereo not given), the cytotoxicity at 10 µM is -14.4%. For `N#Cc1cn(C2CC2)c(=O)n(Cc2cc(-c3cccs3)on2)c1=O`, the cytotoxicity at 10 µM stood at 0.38%. In the case of `CC(C)n1nnc(CC(=O)NCC2(c3cccc(F)c3)CCCC2)n1`, the cytotoxicity at 10 µM worked out at 4.5%. `COc1ccc(-n2ccnc2-c2cnc(C(C)C)nc2)cc1C(=O)O`: the cytotoxicity at 10 µM is -2.42%. Then `CC(=O)NCCCSC1CCN(c2c(F)cccc2F)C1=O` (stereo not given), with -6.35%. As to `Cn1c(NC(=O)CCS(=O)(=O)C2CCCC2)nc2cc(Cl)ccc21`, the cytotoxicity at 10 µM was found to be 7.42%. For `CCc1nnc2n1CCN(C(=O)c1cc3ccc(F)cc3nc1C)C2`, the cytotoxicity at 10 µM is -9.37%. Turning to `CN(C)C(=O)CO[C@H]1CN(Cc2ccc3c(c2)OCO3)[C@@H]2COC[C@H]12`, the cytotoxicity at 10 µM stood at 5.9%. As for `CC(C)c1nnc2n1CC(CNCc1cccnc1)CC2` (stereo not given), the cytotoxicity at 10 µM turned out to be 6.59%. `Cc1cccc(N2CC[C@H]3[C@H]2CCN3C(=O)c2cnn(C)c2)n1`: the cytotoxicity at 10 µM came out at 1.24%. `CC(=O)N1CCCC1C(=O)NCCOc1c(C)cccc1C` (stereo not given): the cytotoxicity at 10 µM is -24.1%.

Take `c1cnn(CC2CCCCN2c2ncnc3sccc23)c1` (stereo not given): the cytotoxicity at 10 µM was 9.48%.

In the case of `Cn1cc(CN2CC[C@H]3OCC[C@@H](C(=O)NCc4ccco4)[C@@H]3C2)cn1`, the cytotoxicity at 10 µM worked out at 6.79%.
